Data from ChEMBL document CHEMBL1132121, “Potent, low-molecular-weight non-peptide inhibitors of malarial aspartyl protease plasmepsin II” (J Med Chem, 1999).

How the values were obtained:
Plasmepsin II = Plasmepsin II (Plasmodium falciparum, UniProt P46925); test: Inhibitory activity against plasmepsin-2
Method in brief: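 Activated Plm II proenzyme, 0.6–0.7 nM final, in 0.1 M sodium acetate pH 5.0 with 10% glycerin and 0.01% Tween-20. Inhibitor in DMSO, preincubated 4.5 min at 25 °C, then DABCYL/EDANS fluorogenic peptide substrate added (Km 0.75 μM). Fluorescence (ex 336/em 490 nm) followed over time. Five to six inhibitor concentrations, duplicate or triplicate. Ki by Williams–Morrison nonlinear fit.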

Cathepsin D = Cathepsin D (Homo sapiens, UniProt P07339); test: Compound was tested for the inhibitory activity against human liver cathepsin D
Sequence of Cathepsin D (P07339 65-162 limits assumed): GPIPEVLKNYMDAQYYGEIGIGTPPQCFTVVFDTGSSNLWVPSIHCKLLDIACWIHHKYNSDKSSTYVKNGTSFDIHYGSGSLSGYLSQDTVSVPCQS
Sequence of Cathepsin D (P07339 169-412 limits assumed): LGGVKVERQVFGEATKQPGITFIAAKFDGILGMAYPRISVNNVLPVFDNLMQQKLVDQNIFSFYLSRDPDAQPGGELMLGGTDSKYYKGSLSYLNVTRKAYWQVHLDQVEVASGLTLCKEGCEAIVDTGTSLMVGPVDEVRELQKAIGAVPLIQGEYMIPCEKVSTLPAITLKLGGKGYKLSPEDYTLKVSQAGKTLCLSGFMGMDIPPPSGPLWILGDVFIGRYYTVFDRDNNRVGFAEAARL
Method in brief: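 Human liver cathepsin D, 0.7 nM final, in 0.1 M formic acid buffer pH 3.7. […] Fluorescence (ex 336/em 490 nm) followed over time. Ki obtained by nonlinear fit to the Williams–Morrison tight-binding equation.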

Sequence of Plasmepsin II (P46925 whole entry): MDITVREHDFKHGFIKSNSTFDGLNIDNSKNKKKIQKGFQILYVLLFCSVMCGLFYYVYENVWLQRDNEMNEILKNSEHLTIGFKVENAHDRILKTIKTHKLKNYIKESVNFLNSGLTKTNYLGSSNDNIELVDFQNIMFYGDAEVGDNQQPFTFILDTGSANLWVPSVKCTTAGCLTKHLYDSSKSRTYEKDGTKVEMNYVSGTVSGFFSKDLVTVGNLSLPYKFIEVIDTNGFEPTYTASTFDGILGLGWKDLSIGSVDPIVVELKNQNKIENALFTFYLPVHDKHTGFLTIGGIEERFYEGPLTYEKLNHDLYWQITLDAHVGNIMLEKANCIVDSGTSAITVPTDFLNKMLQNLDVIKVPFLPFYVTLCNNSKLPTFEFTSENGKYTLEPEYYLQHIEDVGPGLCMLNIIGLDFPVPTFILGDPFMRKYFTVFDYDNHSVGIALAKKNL

Row | Structure (SMILES) | Ki (Plasmepsin II) | Ki (Cathepsin D)
1 | Cc1ccc(C)c(OCC(=O)N[C@@H](Cc2ccccc2)[C@@H](O)CN(CCc2ccc3c(c2)OCO3)C(=O)CCN2C(=O)c3ccccc3C2=O)c1 | 300 nM | –
2 | COc1cc(C(=O)N[C@@H](Cc2ccccc2)[C@@H](O)CN(CCc2ccc3c(c2)OCO3)C(=O)C2CCN(C(C)=O)CC2)cc(OC)c1OCc1ccccc1 | 4.8 nM | 4.3 nM
3 | COc1ccc(CCN(C[C@H](O)[C@H](Cc2ccccc2)NC(=O)c2cc(OC)c(OCc3ccccc3)c(OC)c2)C(=O)C2CCNCC2)cc1 | 9 nM | 71 nM
4 | CN1CCC(C(=O)N(CCc2ccc3c(c2)OCO3)C[C@H](O)[C@H](Cc2ccccc2)NC(=O)COc2cccc(Cl)c2)CC1 | 2 nM | 5.8 nM
5 | COc1ccc(CCN(C[C@H](O)[C@H](Cc2ccccc2)NC(=O)COc2cccc(Cl)c2)C(=O)C2CCN(C)CC2)cc1 | 2 nM | 9.8 nM
6 | COc1cc(C(=O)N[C@@H](Cc2ccccc2)[C@@H](O)CN(CCc2ccc3c(c2)OCO3)C(=O)CCN2C(=O)c3ccccc3C2=O)cc(OC)c1OCc1ccccc1 | 100 nM | –
7 | CC(=O)N1CCC(C(=O)N(CCc2ccc3c(c2)OCO3)C[C@H](O)[C@H](Cc2ccccc2)NC(=O)CNc2cccc(Cl)c2)CC1 | 3 nM | 1.3 nM

Second part, the compound after the results:

Row | Ki (Plasmepsin II) | Ki (Cathepsin D) | Structure (SMILES)
8 | 4 nM | 1.9 nM | CC(=O)N1CCC(C(=O)N(CCc2ccc3c(c2)OCO3)C[C@H](O)[C@H](Cc2ccccc2)NC(=O)COc2cccc(Cl)c2)CC1
9 | 4.1 nM | 58 nM | COc1ccc(CCN(C[C@H](O)[C@H](Cc2ccccc2)NC(=O)c2cc(OC)c(OCc3ccccc3)c(OC)c2)C(=O)C2CCN(C)CC2)cc1
10 | 4.3 nM | 63 nM | COc1ccc(CCN(C[C@H](O)[C@H](Cc2ccccc2)NC(=O)COc2cccc(Cl)c2)C(=O)C2CCNCC2)cc1
11 | 220 nM | – | O=C(COc1cccc(Cl)c1)N[C@@H](Cc1ccccc1)[C@@H](O)CN(CCc1ccc2c(c1)OCO2)C(=O)CCN1C(=O)c2ccccc2C1=O
